Experimental data taken from ChEMBL document CHEMBL4342526, “Exploration of the Structural Space in 4(3H)-Quinazolinone Antibacterials” (J Med Chem, 2020).
Converted amounts (≈) assume the structure as drawn.

Columns and labels:
[1] = AUC (0 to infinity) in ICR mouse at 10 mg/kg, po administered via gavage by UV-UPLC analysis; type: ADME, organism-based; design: dose 10 mg/kg, route oral, time infinity; conditions: in vivo
[2] = test system: Streptococcus pneumoniae; assay: Antibacterial activity against Streptococcus pneumoniae ATCC 49619 measured after 16 to 20 hrs by microdilution method; type: functional
Method in brief: (§1)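 CLSI broth microdilution: two-fold serial dilutions in triplicate in cation-adjusted Mueller–Hinton broth with 2% NaCl, inoculum 5 × 10^5 CFU/mL, incubated at 37 °C for 16–20 h. MIC is the lowest concentration preventing visible growth.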

[3] = test system: Staphylococcus aureus; assay: […] activity against clindamycin/erythromycin/spectinomycin-resistant mec-positive Staphylococcus aureus NRS70 incubated for 16 to 20 hrs followed by re-plating on agar plate; type: functional; conditions: read-out: MBC99.9
[4] = test system: HeLa; assay: Cytotoxicity against human HeLa cells assessed as reduction in cell viability measured after 16 hrs by XTT assay; type: cell-based
Method in brief: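 HeLa cells (ATCC CCL-2), run in triplicate. Viability was read by XTT, and IC50 was obtained by nonlinear regression.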

[5] = AUC (0 to infinity) in ICR mouse at 10 mg/kg, iv by UV-UPLC analysis; type: ADME, organism-based; design: dose 10 mg/kg, time infinity, route intravenous; conditions: in vivo
Method in brief: (§2)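 Female ICR mice, 6–8 weeks old, 20–25 g. Each received 50 μL by tail-vein injection (5 or 10 mg/kg) of a filter-sterilized 2 or 4 mg/mL solution in 20% DMSO/10% Tween-80/70% water. Terminal blood was collected and plasma harvested by centrifugation. Plasma was precipitated with acetonitrile containing internal standard, and the supernatant was analyzed by C18 UPLC with UV detection at 285 nm.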

[6] = Elimination half life in ICR mouse at 10 mg/kg, iv by UV-UPLC analysis; type: ADME, organism-based; conditions: in vivo; method in brief: as §2
[7] = Elimination half life in ICR mouse at 10 mg/kg, po administered via gavage by UV-UPLC analysis; type: ADME, organism-based; conditions: in vivo, read-out: beta t1/2 (converted)
[8] = test system: Clostridioides difficile; assay: Antibacterial activity against Clostridium difficile ATCC 43255 measured after 16 to 20 hrs by microdilution method; type: functional
[9] = test system: Staphylococcus aureus; assay: (§3) Potentiation of piperacillin and tazobactam-induced bactericidal activity against methicillin resistant Staphylococcus aureus NRS70 infected in ICR mouse model of neutropenic thigh infection assessed as log reduction in bacterial count in thigh at 40 mg/kg, sc administered at 8 hrs interval for 3 times starting from 1 hr post infection and measured 24 hrs post infection; type: functional
Method in brief: (§4)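 Neutropenic ICR mouse thigh model as above (cyclophosphamide 200 mg/kg ip days −4 and −1; NRS70 1 × 10^6 CFU/mL, 0.1 mL im right thigh); compound given with piperacillin 12 mg/kg plus tazobactam 1.5 mg/kg, sc in 10% DMSO/90% water every 8 h ×3 from 1 h; thigh CFU at 24 h; n = 8; mean ± SEM, ANOVA/Tukey.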

[10] = test system: Enterococcus faecalis; assay: Antibacterial activity against Enterococcus faecalis ATCC 29212 measured after 16 to 20 hrs by microdilution method; type: functional; method in brief: as §1
[11] = test system: Staphylococcus aureus; assay: as §3, with “20” for “40”; type: functional; method in brief: as §4
[12] = Clearance in ICR mouse at 10 mg/kg, iv by UV-UPLC analysis relative to hepatic blood flow; type: ADME, organism-based; conditions: in vivo; method in brief: as §2
[13] = Selectivity index, ratio of IC50 for human HeLa cells to MIC for clindamycin/erythromycin/spectinomycin-resistant mec-positive Staphylococcus aureus NRS70; type: toxicity
Method in brief: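 HeLa cytotoxicity by XTT assay in triplicate, IC50 by nonlinear regression; ratio IC50 over broth microdilution MIC against NRS70.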

[14] = target: T1, MecA (Staphylococcus aureus) (UniProt Q7DHH4); assay: Binding affinity to PBP2a in clindamycin/erythromycin/spectinomycin-resistant mec-positive Staphylococcus aureus NRS70 assessed potentiation of piperacillin and tazobactam-induced bactericidal activity by measuring log reduction in bacterial count at 0.5 times MIC measured after 24 hrs by time-kill assay
T1 sequence (whole entry): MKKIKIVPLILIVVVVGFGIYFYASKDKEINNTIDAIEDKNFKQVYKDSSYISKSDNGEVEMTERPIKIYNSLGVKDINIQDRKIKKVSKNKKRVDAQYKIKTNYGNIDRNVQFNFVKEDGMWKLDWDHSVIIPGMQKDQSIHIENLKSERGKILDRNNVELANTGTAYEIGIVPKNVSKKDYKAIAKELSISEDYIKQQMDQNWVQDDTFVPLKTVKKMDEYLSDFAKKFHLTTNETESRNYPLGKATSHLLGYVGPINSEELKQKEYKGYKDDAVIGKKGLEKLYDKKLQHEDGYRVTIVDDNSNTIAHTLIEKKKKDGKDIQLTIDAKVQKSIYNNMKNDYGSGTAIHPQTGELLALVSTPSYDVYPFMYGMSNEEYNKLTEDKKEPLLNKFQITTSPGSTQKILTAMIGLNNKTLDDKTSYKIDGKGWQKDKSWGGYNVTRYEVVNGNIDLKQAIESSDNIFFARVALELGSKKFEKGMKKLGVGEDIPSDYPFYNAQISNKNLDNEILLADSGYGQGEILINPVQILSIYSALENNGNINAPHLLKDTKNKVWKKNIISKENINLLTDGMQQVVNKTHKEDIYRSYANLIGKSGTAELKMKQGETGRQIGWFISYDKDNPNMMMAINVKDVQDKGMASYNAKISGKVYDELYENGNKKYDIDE

[15] = test system: Bacillus licheniformis; assay: Antibacterial activity against Bacillus licheniformis ATCC 12759 measured after 16 to 20 hrs by microdilution method; type: functional; method in brief: as §1
[16] = test system: Staphylococcus aureus; assay: as §3, with “Bactericidal” for “Potentiation of piperacillin and tazobactam-induced bactericidal”, “20” for “40”; type: functional
Method in brief: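 Female ICR mice (6–8 weeks, 20–25 g) made neutropenic with cyclophosphamide 200 mg/kg ip at 4 and 1 days pre-infection; 0.1 mL NRS70 at 1 × 10^6 CFU/mL in brain heart infusion injected into right thigh; drug in 10% DMSO/90% water sc every 8 h ×3 from 1 h post-infection; thigh CFU counted at 24 h; n = 8/group; mean ± SEM, one-way ANOVA with Tukey test.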

[17] = test system: Staphylococcus aureus; assay: Antibacterial activity against Staphylococcus aureus ATCC 29213 measured after 16 to 20 hrs in presence of bovine serum albumin by microdilution method; type: functional
Method in brief: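 S. aureus ATCC29213 MIC was run by CLSI microdilution in cation-adjusted Mueller–Hinton broth plus 2% NaCl, with and without 0.5% bovine serum albumin. Compounds were two-fold serially diluted in triplicate, inoculum was 5 × 10^5 CFU/mL, and plates were incubated at 37 °C for 16–20 h. The endpoint was the lowest concentration with no visible growth.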

[18] = Oral bioavailability in ICR mouse at 10 mg/kg administered via gavage by UV-UPLC analysis; type: ADME, organism-based; conditions: in vivo
[19] = test system: Staphylococcus aureus; assay: Antibacterial activity against clindamycin/erythromycin/spectinomycin-resistant mec-positive Staphylococcus aureus NRS70 measured after 16 to 20 hrs by microdilution method; type: functional
Method in brief: (§5)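 CLSI broth microdilution; two-fold serial compound dilutions in triplicate in cation-adjusted Mueller–Hinton broth with 2% NaCl, inoculum 5 × 10^5 CFU/mL; 37 °C for 16–20 h; MIC = lowest concentration with no visible growth.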

[20] = test system: Staphylococcus epidermidis; assay: Antibacterial activity against Staphylococcus epidermidis ATCC 35547 measured after 16 to 20 hrs by microdilution method; type: functional; method in brief: as §5

N#Cc1ccc(/C=C/c2nc3ccccc3c(=O)n2-c2cc(C(=O)O)ccc2F)cc1
AUC(0-inf) [1]: 16800 ng·h/mL
MIC [2]: 8 µg/mL (≈ 19.4 µM)
MBC [3]: > 128 µg/mL
IC50 [4]: 62 µg/mL (≈ 151 µM)
AUC(0-inf) [5]: 22000 ng·h/mL
beta t1/2 [6]: 13.7 h
half-life [7]: 11.2 h
MIC [8]: 128 µg/mL (≈ 311 µM)
log(activity) [9]: 1.33
MIC [10]: > 128 µg/mL
log(activity) [11]: 0.75
CL [12]: < 10%
selectivity ratio [13]: 124
log(activity) [14]: > 3
MIC [15]: > 128 µg/mL
log(activity) [16]: 0.47
MIC [17]: 2 µg/mL
F [18]: 65%
MIC [19]: 0.5 µg/mL (≈ 1.22 µM)
MIC [20]: 0.25 µg/mL (≈ 0.608 µM)
